Experimental findings from ChEMBL document CHEMBL1122206, “Use of adenine nucleotide derivatives to assess the potential of exo-active-site-directed reagents as species- or isozyme-specific enzyme inactivators. 5. Interactions of adenosine 5'-triphosphate derivatives with rat pyruvate kinases, Escherichia coli thymidine kinase, and yeast and rat …” (1982) are described below.

In assay [1] the target is Thymidine kinase (Escherichia coli) (UniProt P23331). The experiment in a line: Compound was tested for the loss of thymidine kinase activity from Escherichia coli after 6 hr at 0 degrees C at 10 mM.
The target in assay [2] is T1, Hexokinase-2 (Rattus norvegicus) (UniProt P27881).
T1 sequence (whole entry): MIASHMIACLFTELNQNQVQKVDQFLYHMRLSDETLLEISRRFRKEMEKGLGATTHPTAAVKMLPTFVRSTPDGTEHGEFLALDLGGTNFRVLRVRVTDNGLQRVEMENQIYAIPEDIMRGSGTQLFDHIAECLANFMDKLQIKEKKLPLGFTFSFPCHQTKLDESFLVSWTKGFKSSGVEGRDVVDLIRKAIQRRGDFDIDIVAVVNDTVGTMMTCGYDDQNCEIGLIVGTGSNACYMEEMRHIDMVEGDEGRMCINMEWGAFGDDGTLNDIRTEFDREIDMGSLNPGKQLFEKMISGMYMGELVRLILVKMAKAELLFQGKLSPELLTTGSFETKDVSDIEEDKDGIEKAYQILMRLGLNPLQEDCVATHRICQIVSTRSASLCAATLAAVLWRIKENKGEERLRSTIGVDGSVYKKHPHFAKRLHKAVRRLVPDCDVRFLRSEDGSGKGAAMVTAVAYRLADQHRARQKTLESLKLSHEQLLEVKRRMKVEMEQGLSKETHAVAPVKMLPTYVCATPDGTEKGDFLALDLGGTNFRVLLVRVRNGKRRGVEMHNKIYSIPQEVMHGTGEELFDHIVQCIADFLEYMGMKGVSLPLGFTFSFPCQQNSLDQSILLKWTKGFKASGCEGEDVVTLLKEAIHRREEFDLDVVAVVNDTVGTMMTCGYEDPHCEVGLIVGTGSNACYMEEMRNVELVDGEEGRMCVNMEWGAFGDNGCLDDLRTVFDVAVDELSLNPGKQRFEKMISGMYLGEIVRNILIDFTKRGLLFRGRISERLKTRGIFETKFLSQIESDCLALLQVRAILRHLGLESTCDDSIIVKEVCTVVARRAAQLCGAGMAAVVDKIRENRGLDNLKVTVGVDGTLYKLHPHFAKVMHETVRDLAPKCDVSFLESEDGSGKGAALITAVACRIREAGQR
The experiment in a line: Time dependent inhibition of hexokinase 2 activity after 6 h, at 5 mM compound.

A further assay has as its system Saccharomyces cerevisiae. In words: Substrate activity against yeast hexokinase as 1:1 Mg complexes at 5.0 mM. A digest of the protocol: (§1)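 Hexokinase activity read at 22 °C as A340 change, coupled to glucose-6-phosphate dehydrogenase, in 0.05 M Tris-HCl pH 7.6 with 6.6 mM MgCl2, 10 mM α-D-glucose and 0.93 mM NADP. Donor was 5.0 mM MgATP derivative (1:1 Mg complex) in place of ATP. Yeast HK was isoelectric-focused. Rat HK I and III came from electrofocused liver extract, HK II from dialysed muscle extract.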

The nature of assay [3]: Substrate concentration for half maximal velocity was reported for rat hexokinase I. A digest of the protocol:
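Coupled glucose-6-phosphate dehydrogenase/NADP assay: A340 rate at 22 °C in 0.05 M Tris-HCl pH 7.6 with 6.6 mM MgCl2, 10 mM α-D-glucose and 0.93 mM NADP, nucleotide varied. KM was taken from linear double-reciprocal plots. Rat HK I and III came from electrofocused, dialysed liver extract, HK II from dialysed muscle extract, and yeast HK was isoelectric-focused.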

Assay [4] has as its target T2, Hexokinase-1 (Rattus norvegicus) (UniProt P05708).
T2 sequence (whole entry): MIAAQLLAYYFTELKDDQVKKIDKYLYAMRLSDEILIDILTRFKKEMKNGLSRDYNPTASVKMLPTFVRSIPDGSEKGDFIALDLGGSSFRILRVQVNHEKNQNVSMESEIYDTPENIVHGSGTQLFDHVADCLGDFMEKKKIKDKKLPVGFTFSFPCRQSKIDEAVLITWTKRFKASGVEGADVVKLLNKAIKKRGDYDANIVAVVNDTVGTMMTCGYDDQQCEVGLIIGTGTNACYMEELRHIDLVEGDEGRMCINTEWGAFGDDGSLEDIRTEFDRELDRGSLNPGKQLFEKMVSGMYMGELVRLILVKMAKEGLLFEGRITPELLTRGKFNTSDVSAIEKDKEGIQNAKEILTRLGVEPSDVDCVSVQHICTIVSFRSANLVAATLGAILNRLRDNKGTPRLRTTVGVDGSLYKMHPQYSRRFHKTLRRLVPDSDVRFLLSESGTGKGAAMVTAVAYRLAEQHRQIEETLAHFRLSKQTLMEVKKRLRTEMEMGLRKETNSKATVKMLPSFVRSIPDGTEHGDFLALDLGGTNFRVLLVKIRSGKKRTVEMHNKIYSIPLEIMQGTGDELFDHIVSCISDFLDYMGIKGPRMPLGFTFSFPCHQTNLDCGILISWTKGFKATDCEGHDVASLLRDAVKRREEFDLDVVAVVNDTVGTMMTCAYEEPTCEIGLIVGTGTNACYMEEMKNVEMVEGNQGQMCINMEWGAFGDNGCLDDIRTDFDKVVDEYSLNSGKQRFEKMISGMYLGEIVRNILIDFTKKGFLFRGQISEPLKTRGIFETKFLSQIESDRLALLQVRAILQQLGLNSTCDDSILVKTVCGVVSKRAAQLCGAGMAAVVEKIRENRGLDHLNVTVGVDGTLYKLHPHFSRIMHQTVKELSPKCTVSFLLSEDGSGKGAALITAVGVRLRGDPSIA
In words: Substrate activity for rat hexokinase I as 1:1 Mg complex at 5.0 mM. A digest of the protocol:
as §1

Chain of Thymidine kinase (Escherichia coli) (P23331 whole entry, looked up): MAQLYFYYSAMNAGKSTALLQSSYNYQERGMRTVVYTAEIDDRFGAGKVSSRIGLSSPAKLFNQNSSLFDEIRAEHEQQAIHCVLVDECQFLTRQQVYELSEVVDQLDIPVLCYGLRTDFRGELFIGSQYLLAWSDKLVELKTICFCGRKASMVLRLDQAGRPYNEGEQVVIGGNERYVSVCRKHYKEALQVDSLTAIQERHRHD

Regarding `Nc1ncnc2c1ncn2[C@@H]1O[C@H](COP(=O)(O)OP(=O)(O)OP(=O)(O)O)[C@@H](O)[C@H]1O`, the inhibition in assay [1] and in assay [2] was 0% in each case. Further, the Relative velocity (in the assay on Saccharomyces cerevisiae; in assay [4]) was 1 each time. Moreover, in assay [3], the Km was found to be 440 µM.

The inhibition is the drop in the measured response relative to a control, in per cent. Lower therefore signals little suppression. A word on the Km: it is the substrate concentration at which the rate is half of its maximum.
